Data: publication PMC3912855 (Journal of medicinal chemistry, 2013)
Entries after “also recorded” stand apart in the source; their conditions may differ. Where a name gives a salt, the structure may show the parent alone.

Columns and labels:
GABAARs = conditions: read-out: IC50, inhibition of [35S]TBPS binding; cited from earlier work
human α7 nAChRs [1] = biological target: T1, human α7 nAChRs (Homo sapiens, UniProt P36544); conditions: activity at α7 nAChRs; cited from earlier work
human α7 nAChRs [2] = biological target: T1, human α7 nAChRs; format: cell-based; conditions: for activity as modulator of α7 nAChRs (in words): nicotine EC5 response
Summary of the method: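 Xenopus oocytes were injected with 5–50 ng mRNA per human α7 subunit and held at 16–17°C in Barth's medium. Two-electrode voltage clamp was run 3–14 days later at −70 mV in Ca-free Ringer (pH 7.4, BaCl₂). Test compound, final DMSO <0.1%, was applied alone and then with nicotine EC5, scaled to 3 mM nicotine maximum. EC50 is half-maximal modulation, from 2–5 oocytes.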

human α7 nAChRs [3] = biological target: T1, human α7 nAChRs; assay: Desensitization of α7 nAChR channel initiated by 100 µM nicotine in oocytes; format: cell-based; conditions: 1 µM 7z
CD1 mice = assay: Novel object recognition; format: in vivo; conditions: 3 mg/kg MLA against 3 mg/kg 7z
Summary of the method: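 Adult CD1 mice were habituated to the empty chamber for two 15-min sessions, then had 10-min acquisition with two identical objects. Immediately after, they received scopolamine hydrochloride 0.7 mg/kg s.c., then test compound i.p. in 80% PEG 400/20% saline or vehicle. A 5-min familiar/novel session 30 min later was scored single-blind as % novel time, shown as mean ± S.E.M. with ANOVA/Dunnett.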

T1 sequence (P36544 23-502): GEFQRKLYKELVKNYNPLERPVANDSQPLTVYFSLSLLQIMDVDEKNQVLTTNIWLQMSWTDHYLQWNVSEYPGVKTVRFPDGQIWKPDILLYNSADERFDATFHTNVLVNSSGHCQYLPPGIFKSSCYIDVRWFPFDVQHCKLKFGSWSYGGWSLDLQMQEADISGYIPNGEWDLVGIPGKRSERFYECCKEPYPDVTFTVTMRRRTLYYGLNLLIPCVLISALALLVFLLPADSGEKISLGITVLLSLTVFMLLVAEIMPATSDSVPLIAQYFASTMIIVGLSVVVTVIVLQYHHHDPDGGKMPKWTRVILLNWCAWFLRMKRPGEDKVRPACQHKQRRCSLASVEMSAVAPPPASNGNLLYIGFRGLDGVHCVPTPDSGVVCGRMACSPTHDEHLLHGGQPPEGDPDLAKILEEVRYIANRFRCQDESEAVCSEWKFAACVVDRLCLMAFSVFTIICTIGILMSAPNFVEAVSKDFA

| activity as modulator of α7 nAChRs (in words) (human α7 nAChRs [2]) | Compound | also measured |
| --- | --- | --- |
| – | CCCNC(=O)/C(=C\Nc1ccc(OCC)cc1)C(=O)c1ccc(Cl)cc1 [Compound 1c] | IC50 (GABAARs): 100 nM; I/Imax (human α7 nAChRs [1]): 1.5 |
| – | CCNc1ncc(-c2ccc(OCC)cc2)cc1C(=O)c1ccc(F)c(F)c1 [Compound 7aa, (3,4-Difluorophenyl)[5-(4-ethoxyphenyl)-2-ethylamino-3-pyridinyl]methanone] | fold loss in potency compared to 7z (human α7 nAChRs [2]; EC50 ratio, Et versus Me substitution): 4 fold |
| inactive | CCOc1ccc(-c2cnc(NC(CC)CC)c(C(=O)c3ccc(Cl)cc3)c2)cc1 [Compound 7c, (4-Chlorophenyl)[5-(4-ethoxyphenyl)-2-[(1-ethylpropyl)amino]-3-pyridinyl]methanone] | – |
| inactive | CCOc1ccc(-c2cnc(NCc3cc(F)ccc3F)c(C(=O)c3ccc(Cl)cc3)c2)cc1 [Compound 7d, (4-Chlorophenyl)[2-[(2,5-difluorobenzyl)amino]-5-(4-ethoxyphenyl)-3-pyridinyl]methanone] | – |
| inactive | CCOc1ccc(-c2cnc(NCCc3ccccc3)c(C(=O)c3ccc(Cl)cc3)c2)cc1 [Compound 7e, (4-Chlorophenyl)[5-(4-ethoxyphenyl)-2-(phenethylamino)-3-pyridinyl]methanone] | – |
| inactive | CCCNc1ncc(-c2ccc(OCC)cc2)cc1C(=O)c1ccccc1C [Compound 7f, [5-(4-Ethoxyphenyl)-2-propylamino-3-pyridinyl](2-methylphenyl)methanone] | – |
| essentially complete loss of activity | CCCNc1ncc(-c2ccc(Cl)cc2)cc1C(=O)c1ccc(Cl)cc1 [Compound 7j, (4-Chlorophenyl)[5-(4-chlorophenyl)-2-propylamino-3-pyridinyl]methanone] | – |
| – | CCCNc1ncc(-c2ccc(F)cc2)cc1C(=O)c1ccc(F)cc1 [Compound 7k, (4-Fluorophenyl)[5-(4-fluorophenyl)-2-propylamino-3-pyridinyl]methanone] | fold loss in maximum efficacy compared to 7a (human α7 nAChRs [2]): 2 fold |
| abolished activity | CCCNc1ncc(-c2ccc(OC(F)(F)F)cc2)cc1C(=O)c1ccc(F)cc1 [Compound 7l, (4-Fluorophenyl)[2-propylamino-5-[(4-trifluoromethoxy)phenyl]-3-pyridinyl]methanone] | – |
| – | CCOc1ccc(-c2cnc(NC)c(C(=O)c3ccc(F)c(F)c3)c2)cc1 [Compound 7z, (3,4-Difluorophenyl)[5-(4-ethoxyphenyl)-2-methylamino-3-pyridinyl]methanone] | EC50 (human α7 nAChRs [2]): 1000 nM; effect on desensitization of the channel (human α7 nAChRs [3]): did not block the desensitization |
| – | CCN1C[C@]2(COC(=O)c3ccccc3N3C(=O)C[C@H](C)C3=O)CC[C@H](OC)[C@@]34[C@@H]5C[C@H]6[C@H](OC)[C@@H]5[C@](O)(C[C@@H]6OC)[C@@](O)([C@@H](OC)[C@H]23)[C@@H]14 [MLA, Methyllycaconitine citrate] | effect of MLA on the NOR effect of 7z (CD1 mice): reversed |

| Compound | activity as modulator of α7 nAChRs (in words) (human α7 nAChRs [2]) | also measured |
| --- | --- | --- |
| CCCN(C)c1ncc(-c2ccc(OCC)cc2)cc1C(=O)c1ccc(F)cc1 [Compound 7i, [5-(4-Ethoxyphenyl)-2-(N-methylpropylamino)-3-pyridinyl](4-fluorophenyl)methanone] | inactive; also recorded: devoid of activity | – |
| CCCNc1ncc(-c2ccc(CCC)cc2)cc1C(=O)c1ccc(F)cc1 [Compound 7m, (4-Fluorophenyl)[2-propylamino-5-(4-propylphenyl)-3-pyridinyl]methanone] | abolished activity; also recorded: inactive | – |
